Measurements taken from ChEMBL document CHEMBL1156237, “Antiviral activity of benzimidazole derivatives. II. Antiviral activity of 2-phenylbenzimidazole derivatives” (Bioorg Med Chem, 2010).
Calls of active or inactive are those of the source. How the calls were made is not given here.

Key:
[1] = Cytotoxicity against human MT4 cells after 96 hrs by MTT assay; type: cell-based; details: MT4 cells
Summary of the method: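 Exponentially growing MT-4 cells at 1 × 10^5 cells/mL in RPMI-1640 with 10% FCS, exposed to serial compound dilutions at 37 °C, 5% CO2. Viability by MTT after 96 h; CC50 is the concentration reducing viability of mock-infected cells by 50%.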

[2] = Cytotoxicity against MDBK cells after 48 to 96 hrs by MTT assay; type: cell-based, Bos taurus; details: cattle, MDBK cells
Summary of the method: (§1)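 Cell seeding: MDBK at 6 × 10^5 cells/mL in MEM-E with 10% horse serum and 1 mM Na pyruvate; BHK at 1 × 10^6 cells/mL in MEM-E with 10% FBS. Serial compound dilutions, 37 °C, 5% CO2. Viability of mock-infected cells by MTT after 48–96 h; CC50 is the concentration reducing viability by 50%.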

[3] = Cytotoxicity against BHK cells after 48 to 96 hrs by MTT assay; type: cell-based, Mesocricetus auratus; details: hamster; summary of the method: as §1
[4] = Cytotoxicity against african green monkey Vero cells; type: cell-based; details: chlorocebus sabaeus
Summary of the method: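 Vero 76 monolayers exposed to serial compound dilutions, run in parallel on the same 24-well plates as the plaque-reduction assays. CC50 is the concentration reducing viability of mock-infected cells by 50%.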

[5] = system: Human immunodeficiency virus 1; experiment: Antiviral activity against HIV1 3B infected in human MT4 cells assessed as protection from virus-induced cytopathogenicity after 4 days by MTT method; type: functional, organism-based
Summary of the method: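 MT-4 cells, 1 × 10^4/well in RPMI with or without serial compound dilutions, infected with HIV-1 IIIB, 100 CCID50 (m.o.i. 0.01). Protection from virus-induced cytopathogenicity read by MTT.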

[6] = system: Vesicular stomatitis virus; experiment: Antiviral activity against VSV Indiana lab infected in african green monkey Vero cells after 2 days by plaque reduction assay; type: functional, organism-based
[7] = system: Bovine viral diarrhea virus 1; experiment: Antiviral activity against Bovine viral diarrhea virus NADL infected in MDBK cells assessed as protection from virus-induced cytopathogenicity after 3 to 4 days by MTT method; type: functional, organism-based, Bovine viral diarrhea virus 1-NADL; details: Bovine viral diarrhea virus isolates and strains, MDBK
Summary of the method: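 Cytopathogenicity protection assay. MDBK cells at 3 × 10^4/well, grown overnight to confluence. Infected with BVDV NADL at m.o.i. 0.01 in MEM-E with 0.5% inactivated FBS, 1 mM Na pyruvate and 1% kanamycin. Serial compound dilutions added after 1 h. After 3–4 days at 37 °C, viability read by MTT; EC50 is the concentration giving 50% protection.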

Yellow fever virus = experiment: Antiviral activity against Yellow fever virus 17D infected in BHK cells assessed as protection from virus-induced cytopathogenicity after 3 to 4 days by MTT method; type: functional, organism-based
Coxsackievirus B2 = experiment: Antiviral activity against Human coxsackievirus B2 Ohio-1 infected in african green monkey Vero cells after 3 days by plaque reduction assay; type: functional, organism-based, Coxsackievirus B2 (strain Ohio-1); details: Enterovirus B, Vero, 72 h
Summary of the method: (§2)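 Plaque reduction assay. Vero 76 cells at 2 × 10^5/well, grown overnight to confluence in D-MEM with 10% FBS. Infected 2 h with 50–100 PFU/well, unadsorbed virus removed. Overlay of D-MEM with 1% inactivated FBS and 0.75% methylcellulose, with or without serial compound dilutions. Incubated at 37 °C for 3 days (HSV-1 KOS, CVB-2 Ohio-1) or 5 days (RSV A2). Fixed and stained with crystal violet in 50% ethanol; plaques counted; EC50 by linear regression.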

Poliovirus 1 = experiment: Antiviral activity against Polio virus type1 Sabin strain Chat infected in african green monkey Vero cells after 2 days by plaque reduction assay; type: functional, organism-based, Human poliovirus 1 strain Sabin; details: Enterovirus C, 48 h
Human alphaherpesvirus 1 = experiment: Antiviral activity against HSV1 KOS infected in african green monkey Vero cells after 3 days by plaque reduction assay; type: functional, organism-based; details: Human alphaherpesvirus 1, KOS, 72 h; summary of the method: as §2
[8] = system: Respiratory syncytial virus; experiment: Antiviral activity against RSV A2 infected in african green monkey Vero cells after 5 days by plaque reduction assay; type: functional, organism-based; summary of the method: as §2
Vaccinia virus = experiment: Antiviral activity against Vaccinia virus Elstree-Lister infected in african green monkey Vero cells after 3 days by plaque reduction assay; type: functional, organism-based; details: Orthopoxvirus vaccinia, 72 h
[9] = human respiratory syncytial virus, A2, Vero, 120 h

Row | Structure (SMILES) | CC50 at 96 h [1] [µM] | CC50 [2] [µM] | CC50 [3] [µM] | CC50 [4] [µM] | Activity [5] | Activity [6] | EC50 [7] [µM] | EC50 (Yellow fever virus) [µM] | EC50 (Coxsackievirus B2) [µM] | EC50 (Poliovirus 1) [µM] | EC50 (Human alphaherpesvirus 1) [µM] | EC50 [8, 9] [µM] | EC50 (Vaccinia virus) [µM] | EC50 ([8]; vero) [µM]
1 | O=C(O)CCC(=O)Nc1ccc(-c2nc3cc(C(F)(F)F)ccc3[nH]2)cc1 | > 100 | > 100 | > 100 | > 100 | inactive | inactive | > 100 | > 100 | > 100 | > 100 | > 100 | – | – | –
2 | O=C(CN1CCOCC1)Nc1ccc(-c2nc3cc(C(F)(F)F)ccc3[nH]2)cc1 | > 100 | > 100 | 86 | > 100 | inactive | inactive | > 100 | > 86 | > 100 | > 100 | > 100 | – | – | –
3 | Nc1nc2c(ncn2COCCO)c(=O)[nH]1 [ACYCLOVIR] | > 100 | > 100 | > 100 | > 100 | – | – | > 100 | > 100 | > 100 | > 100 | 3 | > 100 | > 100 | –
4 | COc1c(C)c2c(c(O)c1C/C=C(\C)CCC(=O)O)C(=O)OC2 [MYCOPHENOLIC ACID] | – | – | > 100 | ≥ 13 | – | – | > 42 | > 100 | > 13 | > 13 | > 13 | 0.6 | – | –
5 | O=C(CN1CCCC1)Nc1ccc(-c2nc3ccccc3[nH]2)cc1 | 40 | 70 | 55 | > 100 | inactive | inactive | 10 | 19 | 11 | 90 | > 100 | – | – | –
6 | CC(=O)Nc1ccc(-c2nc3ccccc3[nH]2)cc1 | 100 | > 100 | > 100 | > 100 | inactive | inactive | 90 | > 100 | 87 | > 100 | > 100 | – | – | –
7 | NC(=O)c1ncn([C@@H]2O[C@H](CO)[C@@H](O)[C@H]2O)n1 [RIBAVIRIN] | – | > 100 | > 100 | > 100 | – | – | – | > 100 | > 100 | > 100 | > 100 | 7 | > 100 | –
8 | O=C(CN1CCN(c2ccccc2)CC1)Nc1ccc(-c2nc3cc(C(F)(F)F)ccc3[nH]2)cc1 | 0.9 | 32 | > 100 | > 100 | inactive | inactive | > 32 | > 100 | > 100 | > 100 | > 100 | – | – | –
9 | C#C[C@@]1(O)[C@H](O)[C@@H](CO)O[C@H]1n1ccc(N)nc1=O [2'-ETHYNYL-D-CYTIDINE] | ≥ 100 | > 100 | > 100 | > 100 | – | – | 38 | > 100 | 27 | 23 | > 100 | > 100 | > 100 | –
10 | O=C(CCl)Nc1ccc(-c2nc3cc(C(F)(F)F)ccc3[nH]2)cc1 | 5 | 17 | 22 | 35 | inactive | inactive | > 17 | > 22 | 24 | > 35 | > 35 | – | – | –
11 | O=C(CN1CCSCC1)Nc1ccc(-c2nc3cc(C(F)(F)F)ccc3[nH]2)cc1 | 6 | > 100 | > 100 | > 100 | inactive | inactive | > 100 | > 100 | > 100 | > 100 | > 100 | – | – | –
12 | CN1CCN(CC(=O)Nc2ccc(-c3nc4cc(Cl)c(Cl)cc4[nH]3)cc2)CC1 | 11 | 90 | 41 | > 100 | inactive | inactive | 4 | > 41 | > 100 | 89 | 51 | – | 6 | –
13 | O=C(Nc1ccc(-c2nc3cc(C(F)(F)F)ccc3[nH]2)cc1)Nc1ccc(-c2nc3cc(C(F)(F)F)ccc3[nH]2)cc1 | > 100 | > 100 | 17 | > 100 | inactive | inactive | > 100 | > 17 | > 100 | > 100 | > 100 | – | – | –
14 | O=C(CN1CCOCC1)Nc1ccc(-c2nc3ccccc3[nH]2)cc1 | 100 | 77 | > 100 | > 100 | inactive | inactive | > 77 | > 100 | > 100 | > 100 | > 100 | – | – | –
15 | CCC(=O)Nc1ccc(-c2nc3ccccc3[nH]2)cc1 | 35 | > 100 | ≥ 100 | > 100 | inactive | inactive | 47 | > 100 | 9 | 35 | > 100 | – | – | –
16 | O=C(CNC12CC3CC(CC(C3)C1)C2)Nc1ccc(-c2nc3cc(C(F)(F)F)ccc3[nH]2)cc1 | 15 | 23 | 18 | 45 | inactive | inactive | > 23 | > 18 | > 45 | > 45 | 45 | – | – | –
17 | O=c1cnn([C@@H]2O[C@H](CO)[C@@H](O)[C@H]2O)c(=O)[nH]1 (stereo in doubt; form 2) [6-AZAURIDINE] | – | > 100 | > 100 | – | – | – | > 100 | 26 | > 20 | – | > 20 | – | – | 1.2
18 | O=C(CN1CCCCC1)Nc1ccc(-c2nc3ccccc3[nH]2)cc1 | 31 | 18 | 31 | > 100 | inactive | inactive | 7 | > 31 | 17 | > 100 | > 100 | – | – | –
19 | O=C(CN1CCCCC1)Nc1ccc(-c2nc3cc(C(F)(F)F)ccc3[nH]2)cc1 | 6 | 6 | 12 | 31 | inactive | inactive | 2 | > 12 | 9 | > 31 | > 31 | – | – | –
20 | O=c1cnn([C@@H]2O[C@H](CO)[C@@H](O)[C@H]2O)c(=O)[nH]1 (stereo in doubt; form 1) [6-AZAURIDINE] | – | – | – | – | – | – | – | – | – | > 20 | – | 1.2 | 11 | –
21 | Nc1ccc(-c2nc3cc(C(F)(F)F)ccc3[nH]2)cc1 | 62 | 82 | 100 | > 100 | inactive | inactive | 15 | > 100 | 17 | 47 | > 100 | – | – | –
22 | C[C@@]1(O)[C@H](O)[C@@H](CO)O[C@H]1n1cnc2c(=O)[nH]c(N)nc21 [2'-B-METHYL-GUANOSINE] | > 100 | > 100 | 90 | > 100 | – | – | – | 1.8 | 20 | > 100 | > 100 | > 100 | > 100 | –
